The target in experiment [1] is 5-HT1B & 5-HT1D (Bos taurus). The experiment can be described thus: Binding affinity against 5-hydroxytryptamine 1B receptor - 5-hydroxytryptamine 1D receptor using [3H]5-HT as the radioligand.
Experiment [2] has as its target T1, 5-hydroxytryptamine receptor 1A (Rattus norvegicus, UniProt P19327).
T1 sequence (P19327 whole entry): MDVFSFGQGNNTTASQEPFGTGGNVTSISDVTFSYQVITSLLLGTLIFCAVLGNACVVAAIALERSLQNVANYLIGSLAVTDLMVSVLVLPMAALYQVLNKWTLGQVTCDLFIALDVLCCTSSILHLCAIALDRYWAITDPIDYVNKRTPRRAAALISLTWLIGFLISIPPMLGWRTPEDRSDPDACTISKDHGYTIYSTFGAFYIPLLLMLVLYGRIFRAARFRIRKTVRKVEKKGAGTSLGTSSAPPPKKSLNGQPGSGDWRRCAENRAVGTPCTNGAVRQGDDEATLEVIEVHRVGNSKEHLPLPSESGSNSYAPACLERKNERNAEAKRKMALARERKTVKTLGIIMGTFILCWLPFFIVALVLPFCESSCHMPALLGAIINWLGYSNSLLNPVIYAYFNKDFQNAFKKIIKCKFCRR
The experiment can be described thus: Binding affinity against 5-hydroxytryptamine 1A receptor from rat hippocampus using [3H]8-OH-DPAT as the radioligand. Type of experiment: tissue-based. The essentials:
(§1)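 Binding by the Jackson et al. method. 5-HT1A used [3H]OH-DPAT on rat hippocampus. α1 used [3H]prazosin, α2 [3H]RX821002 and β [3H]dihydroalprenolol, all on rat cortex. D1 used [3H]SCH-23390 on rat striatum. D2 used [3H]raclopride on LtkhD2A cell membranes.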

The next experiment has as its target Adrenergic receptor beta (Rattus norvegicus, UniProt P18090+P10608+P26255). The experiment can be described thus: Binding affinity against Beta adrenergic receptor in rat cortex using [3H]dihydroalprenolol as the radioligand. An outline of the steps:
as §1

The target of experiment [3] is T2, 5-hydroxytryptamine receptor 2C (Rattus norvegicus, UniProt P08909).
T2 sequence (P08909 whole entry): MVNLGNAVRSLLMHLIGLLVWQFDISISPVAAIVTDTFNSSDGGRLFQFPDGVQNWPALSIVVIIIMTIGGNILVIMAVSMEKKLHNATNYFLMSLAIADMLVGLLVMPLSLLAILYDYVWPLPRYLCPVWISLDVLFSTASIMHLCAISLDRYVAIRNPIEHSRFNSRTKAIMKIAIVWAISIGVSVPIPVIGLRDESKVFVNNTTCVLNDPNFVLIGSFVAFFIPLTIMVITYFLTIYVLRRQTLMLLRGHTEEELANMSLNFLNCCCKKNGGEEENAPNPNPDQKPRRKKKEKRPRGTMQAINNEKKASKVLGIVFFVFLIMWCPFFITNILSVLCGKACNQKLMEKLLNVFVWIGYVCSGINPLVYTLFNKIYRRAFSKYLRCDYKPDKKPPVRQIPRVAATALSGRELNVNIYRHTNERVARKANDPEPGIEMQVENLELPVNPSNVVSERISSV
The experiment can be described thus: Binding affinity against 5-hydroxytryptamine 2C receptor from rat cortex using [3H]mesulergine as the radioligand. Type of experiment: tissue-based. An outline of the steps:
(§2)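 Binding by the Johansson et al. method. 5-HT2A used [3H]ketanserin and 5-HT2C used [3H]mesulergine, both on rat cortex. 5-HT6 and 5-HT7 used [3H]-5-HT on CHO cell membranes expressing the rat receptors.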

The next experiment deals with D(2) dopamine receptor (Homo sapiens, UniProt P14416). The experiment in a line: Binding affinity against Dopamine receptor D2 from cell LtkhD2A membranes using [3H]raclopride as the radioligand. The essentials:
as §1

For experiment [4], the target named is 5-hydroxytryptamine receptor 1B (Rattus norvegicus, UniProt P28564). The experiment in a line: Binding affinity against 5-hydroxytryptamine 1B receptor in membranes of Rat cerebral cortex. In kind it is tissue-based. An outline of the steps:
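Rat cerebral cortical membranes labelled with [125I]iodocyanopindolol in the presence of 60 μM isoproterenol to block β-adrenoceptor binding. Nonspecific binding was defined with 10 μM 5-HT.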

The target in experiment [5] is Sigma non-opioid intracellular receptor 1 (Rattus norvegicus, UniProt Q9R0C9). The experiment in a line: Binding affinity against sigma receptor from rat whole brains using [3H]DTG as the radioligand. An outline of the steps:
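Whole rat brain membranes labelled with [3H]DTG (N,N-di(o-tolyl)guanidine), following Ross.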

The target in experiment [6] is 5-hydroxytryptamine receptor 2A (Rattus norvegicus, UniProt P14842). The experiment in a line: Binding affinity against 5-hydroxytryptamine 2A receptor from rat cortex using [3H]ketanserin as the radioligand. The essentials: as §2

This is an account of results in ChEMBL document CHEMBL1131235, “(R)-(+)-2-[[[3-(Morpholinomethyl)-2H-chromen-8-yl]oxy]methyl] morpholine methanesulfonate: a new selective rat 5-hydroxytryptamine1B receptor antagonist” (J Med Chem, 1998).

Where only a bound is given, the exact number is not on record here.

Sigma non-opioid intracellular receptor 1, sequence (Q9R0C9 whole entry): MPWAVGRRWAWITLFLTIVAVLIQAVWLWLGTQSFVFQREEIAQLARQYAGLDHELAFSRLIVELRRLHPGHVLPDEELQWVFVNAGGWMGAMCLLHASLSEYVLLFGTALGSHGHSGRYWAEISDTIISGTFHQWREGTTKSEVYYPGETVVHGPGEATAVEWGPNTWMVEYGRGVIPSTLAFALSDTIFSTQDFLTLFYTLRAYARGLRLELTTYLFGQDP
5-hydroxytryptamine receptor 2A, sequence (P14842 whole entry): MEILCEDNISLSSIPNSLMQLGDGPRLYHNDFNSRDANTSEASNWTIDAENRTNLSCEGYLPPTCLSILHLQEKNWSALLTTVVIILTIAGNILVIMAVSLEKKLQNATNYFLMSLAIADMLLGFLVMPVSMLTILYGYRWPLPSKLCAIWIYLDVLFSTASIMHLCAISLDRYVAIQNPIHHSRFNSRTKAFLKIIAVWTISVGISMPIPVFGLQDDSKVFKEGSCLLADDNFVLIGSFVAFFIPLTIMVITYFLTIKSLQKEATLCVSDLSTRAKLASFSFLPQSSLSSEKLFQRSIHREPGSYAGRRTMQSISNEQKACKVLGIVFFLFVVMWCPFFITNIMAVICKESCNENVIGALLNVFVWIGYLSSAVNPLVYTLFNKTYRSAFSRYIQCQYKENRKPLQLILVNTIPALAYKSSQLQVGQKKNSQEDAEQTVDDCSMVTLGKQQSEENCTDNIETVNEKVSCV
5-hydroxytryptamine receptor 1B, sequence (P28564 whole entry): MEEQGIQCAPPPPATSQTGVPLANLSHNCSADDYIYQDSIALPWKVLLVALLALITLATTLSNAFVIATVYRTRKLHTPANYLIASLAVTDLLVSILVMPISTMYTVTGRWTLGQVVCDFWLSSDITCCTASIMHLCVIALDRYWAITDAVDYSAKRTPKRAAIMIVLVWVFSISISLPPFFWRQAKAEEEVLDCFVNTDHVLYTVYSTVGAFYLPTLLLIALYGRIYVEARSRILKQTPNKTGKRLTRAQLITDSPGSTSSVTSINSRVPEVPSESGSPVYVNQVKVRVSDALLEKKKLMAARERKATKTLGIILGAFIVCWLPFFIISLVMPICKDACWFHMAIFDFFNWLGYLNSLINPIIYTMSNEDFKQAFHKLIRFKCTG
D(2) dopamine receptor, sequence (P14416 whole entry): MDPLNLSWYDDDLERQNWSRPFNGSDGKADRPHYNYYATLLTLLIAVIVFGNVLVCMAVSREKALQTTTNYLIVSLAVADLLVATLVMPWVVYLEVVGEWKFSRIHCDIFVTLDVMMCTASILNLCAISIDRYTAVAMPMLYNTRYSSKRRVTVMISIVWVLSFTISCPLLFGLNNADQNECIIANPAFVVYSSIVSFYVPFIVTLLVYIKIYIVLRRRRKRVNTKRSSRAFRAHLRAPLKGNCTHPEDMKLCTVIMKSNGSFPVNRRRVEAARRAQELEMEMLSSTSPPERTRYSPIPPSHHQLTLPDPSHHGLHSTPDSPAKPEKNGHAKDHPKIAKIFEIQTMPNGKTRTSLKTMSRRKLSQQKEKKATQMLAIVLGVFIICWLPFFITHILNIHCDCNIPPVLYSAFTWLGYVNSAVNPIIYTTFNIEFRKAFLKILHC

As a reminder, the Ki is the equilibrium dissociation constant of an inhibitor or competing ligand from its target. A low value points to a stronger hold on the target. For `C1=C(CN2CCOCC2)COc2c1cccc2OC[C@H]1CNCCO1.CS(=O)(=O)O`, the Ki in experiment [1] was 0.63 µM; in experiment [2], above 10 µM; on Adrenergic receptor beta, above 10 µM; in experiment [3], above 10 µM; at D(2) dopamine receptor, above 10 µM; in experiment [4] it was 0.047 µM. The inhibitory constant (Ki) in experiment [5] and in experiment [6] was above 10 µM each time.

Take `C1=C(CN2CCOCC2)COc2c1cccc2OC[C@@H]1CNCCO1.Cl`: the inhibition constant Ki in experiment [1] is above 10 µM; in experiment [2], above 10 µM; at Adrenergic receptor beta, 10 µM; in experiment [3], above 10 µM; at D(2) dopamine receptor, above 10 µM; in experiment [4], 0.275 µM. Also, the inhibition constant (Ki) in experiment [5] and in experiment [6] was above 10 µM throughout.
